# Laboratory results published in ChEMBL document CHEMBL4038305, “Benzoxaborole Antimalarial Agents. Part 5. Lead Optimization of Novel Amide Pyrazinyloxy Benzoxaboroles and Identification of a Preclinical Candidate” (J Med Chem, 2017).
# pIC50: −log10 of the molar value.
# Tests used:
# Plasmodium berghei [1] = assay: Antimalarial activity against Plasmodium berghei infected in Swiss Webster mouse assessed as mouse survival rate at 3 mg/kg administered once daily via oral gavage for 4 consecutive days beginning 1 hr after infection measured on day 6 post infection relative to control; assay type: functional
# How it was run: (§1)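 P. berghei-infected erythrocytes taken from a previously infected mouse were injected intraperitoneally. Oral dosing, once daily for 4 consecutive days, began 1 h after infection, in polyethylene glycol 300/propylene glycol/water (55/25/20 by weight). Chloroquine at 30 mg/kg was the positive control, with a vehicle-only group. Percent survival was recorded daily from day 4 to day 20.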
# Plasmodium falciparum [2] = assay: Antimalarial activity against chloroquine-sensitive Plasmodium falciparum 3D7 infected in human erythrocytes assessed as reduction in [3H]-hypoxanthine incorporation preincubated for 24 hrs followed by [3H]-hypoxanthine addition measured after 24 hrs by scintillation counting method; assay type: functional, cell-based
# How it was run: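 P. falciparum 3D7 cultures were exposed to the compound for 48 h, with atovaquone as the reference control. IC50 was taken from three replicates.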
# Plasmodium berghei [3] = assay: Antimalarial activity against Plasmodium berghei infected in Swiss Webster mouse assessed as mouse survival rate at 100 mg/kg administered once daily via oral gavage for 4 consecutive days beginning 1 hr after infection measured on day 6 post infection relative to control; assay type: functional
# How it was run: (§2)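 Mice given an intraperitoneal injection of P. berghei-infected erythrocytes taken from a previously infected animal. Oral dosing once daily for 4 consecutive days, starting 1 h after infection. Vehicle: polyethylene glycol 300/propylene glycol/water (weight ratio 55/25/20). Percent survival recorded daily from day 4 to day 20. Chloroquine 30 mg/kg and vehicle-only groups served as controls.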
# Plasmodium berghei [4] = assay: Antimalarial activity against Plasmodium berghei infected in Swiss Webster mouse assessed as mouse survival rate at 3 mg/kg administered once daily via oral gavage for 4 consecutive days beginning 1 hr after infection measured on day 4 post infection relative to control; assay type: functional; how it was run: as §1
# Plasmodium berghei [5] = assay: Antimalarial activity against Plasmodium berghei infected in Swiss Webster mouse assessed as mouse survival rate at 200 mg/kg administered once daily via oral gavage for 4 consecutive days beginning 1 hr after infection measured on day 11 post infection relative to control; assay type: functional; how it was run: as §1
# Plasmodium berghei [6] = assay: Antimalarial activity against Plasmodium berghei infected in Swiss Webster mouse assessed as mouse survival rate at 1 mg/kg administered once daily via oral gavage for 4 consecutive days beginning 1 hr after infection measured on day 4 post infection relative to control; assay type: functional; how it was run: as §2
# Plasmodium berghei [7] = assay: Antimalarial activity against Plasmodium berghei infected in Swiss Webster mouse assessed as mouse survival rate at 33 mg/kg administered once daily via oral gavage for 4 consecutive days beginning 1 hr after infection measured on day 5 post infection relative to control; assay type: functional; how it was run: as §1
# Plasmodium berghei [8] = assay: Antimalarial activity against Plasmodium berghei infected in Swiss Webster mouse assessed as mouse survival rate at 1 mg/kg administered once daily via oral gavage for 4 consecutive days beginning 1 hr after infection measured on day 7 post infection relative to control; assay type: functional; how it was run: as §2
# Plasmodium berghei [9] = assay: Antimalarial activity against Plasmodium berghei infected in Swiss Webster mouse assessed as mouse survival rate at 100 mg/kg administered once daily via oral gavage for 4 consecutive days beginning 1 hr after infection measured on day 8 post infection relative to control; assay type: functional; how it was run: as §2
# Plasmodium berghei [10] = assay: Antimalarial activity against Plasmodium berghei infected in Swiss Webster mouse assessed as mouse survival rate at 1 mg/kg administered once daily via oral gavage for 4 consecutive days beginning 1 hr after infection measured on day 6 post infection relative to control; assay type: functional; how it was run: as §2
# Plasmodium berghei [11] = assay: Antimalarial activity against Plasmodium berghei infected in Swiss Webster mouse assessed as mouse survival rate at 200 mg/kg administered once daily via oral gavage for 4 consecutive days beginning 1 hr after infection measured on day 4 post infection relative to control; assay type: functional; how it was run: as §1
# Plasmodium berghei [12] = assay: Antimalarial activity against Plasmodium berghei infected in Swiss Webster mouse assessed as mouse survival rate at 11 mg/kg administered once daily via oral gavage for 4 consecutive days beginning 1 hr after infection measured on day 4 post infection relative to control; assay type: functional; how it was run: as §1
# Plasmodium berghei [13] = assay: Antimalarial activity against Plasmodium berghei infected in Swiss Webster mouse assessed as mouse survival rate at 11 mg/kg administered once daily via oral gavage for 4 consecutive days beginning 1 hr after infection measured on day 6 post infection relative to control; assay type: functional; how it was run: as §1
# Plasmodium falciparum [14] = assay: Antimalarial activity against chloroquine-resistant Plasmodium falciparum W2 infected in human erythrocytes after 48 hrs by YOYO-1 dye based flow cytometric analysis; assay type: functional, cell-based; conditions: W2, 48 h
# How it was run: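 P. falciparum W2 cultures were exposed to the compound for 48 h, with artemisinin and chloroquine as reference controls. IC50 was taken from two independent replicates.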
# Plasmodium berghei [15] = assay: Antimalarial activity against Plasmodium berghei infected in Swiss Webster mouse assessed as mouse survival rate at 33 mg/kg administered once daily via oral gavage for 4 consecutive days beginning 1 hr after infection measured on day 6 post infection relative to control; assay type: functional; how it was run: as §1
# Plasmodium berghei [16] = assay: Antimalarial activity against Plasmodium berghei infected in Swiss Webster mouse assessed as mouse survival rate at 3.7 mg/kg administered once daily via oral gavage for 4 consecutive days beginning 1 hr after infection measured on day 5 post infection relative to control; assay type: functional; how it was run: as §1
# Plasmodium berghei [17] = assay: Antimalarial activity against Plasmodium berghei infected in Swiss Webster mouse assessed as mouse survival rate at 3 mg/kg administered once daily via oral gavage for 4 consecutive days beginning 1 hr after infection measured on day 5 post infection relative to control; assay type: functional; how it was run: as §1
# Plasmodium berghei [18] = assay: Antimalarial activity against Plasmodium berghei infected in Swiss Webster mouse assessed as mouse survival rate administered once daily via oral gavage for 4 consecutive days beginning 1 hr after infection measured on day 4 post infection; assay type: functional; how it was run: as §2
# Plasmodium berghei [19] = assay: Antimalarial activity against Plasmodium berghei infected in Swiss Webster mouse assessed as mouse survival rate at 200 mg/kg administered once daily via oral gavage for 4 consecutive days beginning 1 hr after infection measured on day 9 post infection relative to control; assay type: functional; how it was run: as §1
# Plasmodium berghei [20] = assay: Antimalarial activity against Plasmodium berghei infected in Swiss Webster mouse assessed as mouse survival rate at 200 mg/kg administered once daily via oral gavage for 4 consecutive days beginning 1 hr after infection measured on day 7 post infection relative to control; assay type: functional; how it was run: as §1
# Plasmodium berghei [21] = assay: Antimalarial activity against Plasmodium berghei infected in Swiss Webster mouse assessed as mouse survival rate at 3 mg/kg administered once daily via oral gavage for 4 consecutive days beginning 1 hr after infection measured on day 7 post infection relative to control; assay type: functional; how it was run: as §1
# Plasmodium berghei [22] = assay: Antimalarial activity against Plasmodium berghei infected in Swiss Webster mouse assessed as mouse survival rate at 200 mg/kg administered once daily via oral gavage for 4 consecutive days beginning 1 hr after infection measured on day 10 post infection relative to control; assay type: functional; how it was run: as §1
# Plasmodium berghei [23] = assay: Antimalarial activity against Plasmodium berghei infected in Swiss Webster mouse assessed as mouse survival rate at 1 mg/kg administered once daily via oral gavage for 4 consecutive days beginning 1 hr after infection measured on day 5 post infection relative to control; assay type: functional; how it was run: as §2
# Plasmodium berghei [24] = assay: Antimalarial activity against Plasmodium berghei infected in Swiss Webster mouse assessed as mouse survival rate at 33 mg/kg administered once daily via oral gavage for 4 consecutive days beginning 1 hr after infection measured on day 4 post infection relative to control; assay type: functional; how it was run: as §1
# Plasmodium berghei [25] = assay: Antimalarial activity against Plasmodium berghei infected in Swiss Webster mouse assessed as mouse survival rate at 200 mg/kg administered once daily via oral gavage for 4 consecutive days beginning 1 hr after infection measured on day 6 post infection relative to control; assay type: functional; how it was run: as §1
# Plasmodium berghei [26] = assay: Antimalarial activity against Plasmodium berghei infected in Swiss Webster mouse assessed as mouse survival rate at 33 mg/kg administered once daily via oral gavage for 4 consecutive days beginning 1 hr after infection measured on day 7 post infection relative to control; assay type: functional; how it was run: as §1
# Plasmodium berghei [27] = assay: Antimalarial activity against Plasmodium berghei infected in Swiss Webster mouse assessed as mouse survival rate at 200 mg/kg administered once daily via oral gavage for 4 consecutive days beginning 1 hr after infection measured on day 5 post infection relative to control; assay type: functional; how it was run: as §1
# Plasmodium berghei [28] = assay: Antimalarial activity against Plasmodium berghei infected in Swiss Webster mouse assessed as mouse survival rate at 100 mg/kg administered once daily via oral gavage for 4 consecutive days beginning 1 hr after infection measured on day 5 post infection relative to control; assay type: functional; how it was run: as §2
# Plasmodium berghei [29] = assay: Antimalarial activity against Plasmodium berghei infected in Swiss Webster mouse assessed as mouse survival rate at 100 mg/kg administered once daily via oral gavage for 4 consecutive days beginning 1 hr after infection measured on day 7 post infection relative to control; assay type: functional; how it was run: as §2
# Plasmodium berghei [30] = assay: Antimalarial activity against Plasmodium berghei infected in Swiss Webster mouse assessed as mouse survival rate at 100 mg/kg administered once daily via oral gavage for 4 consecutive days beginning 1 hr after infection measured on day 9 post infection relative to control; assay type: functional; how it was run: as §2
# Plasmodium berghei [31] = assay: Antimalarial activity against Plasmodium berghei infected in Swiss Webster mouse assessed as mouse survival rate at 200 mg/kg administered once daily via oral gavage for 4 consecutive days beginning 1 hr after infection measured on day 8 post infection relative to control; assay type: functional; how it was run: as §1
# Plasmodium berghei [32] = assay: Antimalarial activity against Plasmodium berghei infected in Swiss Webster mouse assessed as mouse survival rate at 11 mg/kg administered once daily via oral gavage for 4 consecutive days beginning 1 hr after infection measured on day 7 post infection relative to control; assay type: functional; how it was run: as §1
# Plasmodium berghei [33] = assay: Antimalarial activity against Plasmodium berghei infected in Swiss Webster mouse assessed as mouse survival rate at 100 mg/kg administered once daily via oral gavage for 4 consecutive days beginning 1 hr after infection measured on day 4 post infection relative to control; assay type: functional; how it was run: as §2
compound,measurement,setting,value
CC[C@H](CO)NC(=O)c1cnc(Oc2ccc3c(c2C)B(O)OC3)cn1,survival at 3 mg/kg,Plasmodium berghei [1],100%
same,pIC50,Plasmodium falciparum [2],6.39
same,survival at 100 mg/kg,Plasmodium berghei [3],100%
same,survival at 3 mg/kg,Plasmodium berghei [4],100%
same,survival at 200 mg/kg,Plasmodium berghei [5],0%
same,survival at 1 mg/kg,Plasmodium berghei [6],100%
same,survival at 33 mg/kg,Plasmodium berghei [7],100%
same,survival at 1 mg/kg,Plasmodium berghei [8],0%
same,survival at 100 mg/kg,Plasmodium berghei [9],80%
same,survival at 1 mg/kg,Plasmodium berghei [10],100%
same,survival at 200 mg/kg,Plasmodium berghei [11],100%
same,survival at 11 mg/kg,Plasmodium berghei [12],100%
same,survival at 11 mg/kg,Plasmodium berghei [13],100%
same,pIC50,Plasmodium falciparum [14],6.87
same,survival at 33 mg/kg,Plasmodium berghei [15],100%
same,survival at 3.7 mg/kg,Plasmodium berghei [16],100%
same,survival at 3 mg/kg,Plasmodium berghei [17],100%
same,ED90,Plasmodium berghei [18],43.3 mg/kg
same,survival at 200 mg/kg,Plasmodium berghei [19],60%
same,survival at 200 mg/kg,Plasmodium berghei [20],100%
same,survival at 3 mg/kg,Plasmodium berghei [21],0%
same,survival at 200 mg/kg,Plasmodium berghei [22],20%
same,survival at 1 mg/kg,Plasmodium berghei [23],100%
same,survival at 33 mg/kg,Plasmodium berghei [24],100%
same,survival at 200 mg/kg,Plasmodium berghei [25],100%
same,survival at 33 mg/kg,Plasmodium berghei [26],0%
same,survival at 200 mg/kg,Plasmodium berghei [27],100%
same,survival at 100 mg/kg,Plasmodium berghei [28],100%
same,survival at 100 mg/kg,Plasmodium berghei [29],100%
same,survival at 100 mg/kg,Plasmodium berghei [30],0%
same,survival at 200 mg/kg,Plasmodium berghei [31],100%
same,survival at 11 mg/kg,Plasmodium berghei [32],0%
same,survival at 100 mg/kg,Plasmodium berghei [33],100%
